The record followed here is ChEMBL document CHEMBL1914336, “Use of the hydantoin isostere to produce inhibitors showing selectivity toward the vesicular glutamate transporter versus the obligate exchange transporter system x(c)(-)” (Bioorg Med Chem Lett, 2011).

A value given as a limit tells only on which side of the number the result lay.

Experiment [1] is filed under the species Rattus norvegicus. The experiment in a line: Inhibition of VGLUT in rat synaptic vesicles assessed as glutamate uptake at 5 mM relative to control. Details: scale not given: the % may be the effect or the level left. The procedure, abridged:
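Rat brain synaptic vesicles were isolated and VGLUT-mediated uptake of 250 μM L-glutamate was measured with inhibitor at 5 mM. Uptake was corrected for non-specific uptake, normalized to protein content and expressed as % of control.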

Experiment [2] concerns the target T1, Cystine/glutamate transporter (Homo sapiens) (UniProt Q9UPY5).
T1 sequence (whole entry): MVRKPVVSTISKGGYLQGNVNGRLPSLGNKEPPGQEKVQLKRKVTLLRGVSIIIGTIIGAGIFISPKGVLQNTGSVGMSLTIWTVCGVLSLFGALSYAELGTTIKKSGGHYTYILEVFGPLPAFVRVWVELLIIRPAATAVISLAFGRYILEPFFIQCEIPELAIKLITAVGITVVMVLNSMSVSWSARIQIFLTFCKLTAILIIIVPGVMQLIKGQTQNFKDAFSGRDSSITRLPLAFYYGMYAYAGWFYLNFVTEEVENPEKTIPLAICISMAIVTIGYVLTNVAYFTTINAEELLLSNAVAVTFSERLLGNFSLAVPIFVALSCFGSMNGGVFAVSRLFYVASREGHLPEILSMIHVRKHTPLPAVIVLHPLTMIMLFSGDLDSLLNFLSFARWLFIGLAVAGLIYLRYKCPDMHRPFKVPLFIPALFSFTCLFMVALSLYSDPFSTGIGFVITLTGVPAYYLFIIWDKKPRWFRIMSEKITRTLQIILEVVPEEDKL
The experiment in a line: Inhibition of cystine/glutamate transporter in human SNB19 cells assessed as [3H]glutamate uptake at 500 uM. The format is cell-based. Details: scale not given: the % may be the effect or the level left. The settings on record: SNB-19. The procedure, abridged:
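SNB19 glioma cells were kept under Na-free conditions and system xc−-mediated uptake of 100 μM L-glutamate was measured with inhibitor at 500 μM. Uptake was corrected for non-specific uptake and normalized to protein content.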

Experiment [3] concerns the target Excitatory amino acid transporter 2 (Homo sapiens) (UniProt P43004). Nature of the experiment: Inhibition of EAAT2-mediated D-aspartate transport at 100 uM. The essentials: (§1)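 Transport by EAAT1, EAAT2 or EAAT3 was measured with 25 μM D-aspartate as substrate and inhibitor present at 100 μM.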
Experiment [4] deals with Excitatory amino acid transporter 1 (Homo sapiens) (UniProt P43003). Nature of the experiment: Inhibition of EAAT1-mediated D-aspartate transport at 100 uM. The essentials: as §1
A short description of experiment [5]: Inhibition of VGLUT in rat synaptic vesicles assessed as inhibition of glutamate uptake. The procedure, abridged: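 Dose–response for VGLUT inhibition in synaptic vesicles isolated from rat brain, using 250 μM L-glutamate as substrate. Uptake was corrected for non-specific uptake and normalized to protein; IC50 was taken from the dose curve.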
Experiment [6] deals with Excitatory amino acid transporter 3 (Homo sapiens) (UniProt P43005). Nature of the experiment: Inhibition of EAAT3-mediated D-aspartate transport at 100 uM.
For experiment [7], the species on record is Rattus norvegicus. The experiment in a line: Inhibition of VGLUT in rat synaptic vesicles assessed as glutamate uptake at 500 uM relative to control. Details: scale not given: the % may be the effect or the level left.

Excitatory amino acid transporter 2 (Homo sapiens), sequence (P43004 whole entry, the tested form may be a part): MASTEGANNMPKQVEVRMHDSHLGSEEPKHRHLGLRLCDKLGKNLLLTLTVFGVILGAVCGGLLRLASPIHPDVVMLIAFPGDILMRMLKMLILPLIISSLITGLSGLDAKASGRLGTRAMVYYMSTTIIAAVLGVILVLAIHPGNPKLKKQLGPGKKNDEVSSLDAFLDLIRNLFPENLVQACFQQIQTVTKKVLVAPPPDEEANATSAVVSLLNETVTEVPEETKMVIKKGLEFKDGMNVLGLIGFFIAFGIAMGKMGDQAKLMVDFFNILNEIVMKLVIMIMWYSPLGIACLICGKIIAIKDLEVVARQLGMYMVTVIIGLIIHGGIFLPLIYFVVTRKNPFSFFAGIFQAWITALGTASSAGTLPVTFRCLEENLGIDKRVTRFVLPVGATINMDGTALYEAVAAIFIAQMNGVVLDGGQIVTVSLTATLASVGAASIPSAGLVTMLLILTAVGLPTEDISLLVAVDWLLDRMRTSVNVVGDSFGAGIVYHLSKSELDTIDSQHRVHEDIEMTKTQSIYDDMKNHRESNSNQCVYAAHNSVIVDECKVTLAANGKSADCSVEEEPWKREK
Excitatory amino acid transporter 3 (Homo sapiens), sequence (P43005 whole entry, looked up, the tested form may be a part): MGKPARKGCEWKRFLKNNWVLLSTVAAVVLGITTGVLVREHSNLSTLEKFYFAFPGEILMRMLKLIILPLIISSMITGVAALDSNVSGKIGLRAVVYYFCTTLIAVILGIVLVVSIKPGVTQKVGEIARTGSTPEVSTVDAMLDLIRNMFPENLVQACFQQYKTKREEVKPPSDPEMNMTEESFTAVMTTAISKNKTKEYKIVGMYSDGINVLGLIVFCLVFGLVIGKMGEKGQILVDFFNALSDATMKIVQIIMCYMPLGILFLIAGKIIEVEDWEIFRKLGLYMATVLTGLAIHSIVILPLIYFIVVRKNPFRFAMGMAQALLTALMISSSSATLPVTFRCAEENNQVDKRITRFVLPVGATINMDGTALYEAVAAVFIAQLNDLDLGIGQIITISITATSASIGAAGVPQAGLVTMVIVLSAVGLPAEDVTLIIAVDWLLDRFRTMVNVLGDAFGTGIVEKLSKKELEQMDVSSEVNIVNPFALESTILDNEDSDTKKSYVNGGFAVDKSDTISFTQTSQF
Excitatory amino acid transporter 1 (Homo sapiens), sequence (P43003 whole entry, the tested form may be a part): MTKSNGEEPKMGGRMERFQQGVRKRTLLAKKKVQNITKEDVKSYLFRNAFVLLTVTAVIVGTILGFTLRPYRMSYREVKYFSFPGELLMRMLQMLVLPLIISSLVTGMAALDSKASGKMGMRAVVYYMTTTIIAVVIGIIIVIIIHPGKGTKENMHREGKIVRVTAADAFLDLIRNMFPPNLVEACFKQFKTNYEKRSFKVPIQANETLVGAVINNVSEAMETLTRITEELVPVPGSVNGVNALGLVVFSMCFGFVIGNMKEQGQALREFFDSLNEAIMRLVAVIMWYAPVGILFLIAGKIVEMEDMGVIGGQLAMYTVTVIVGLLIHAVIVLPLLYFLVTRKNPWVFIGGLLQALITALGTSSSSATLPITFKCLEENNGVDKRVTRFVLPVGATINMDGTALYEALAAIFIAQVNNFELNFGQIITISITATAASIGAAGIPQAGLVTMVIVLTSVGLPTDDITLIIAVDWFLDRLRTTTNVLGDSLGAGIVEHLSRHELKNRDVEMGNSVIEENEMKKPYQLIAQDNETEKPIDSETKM

Turning to `O=C1NC(=O)C(c2ccc(-c3cccs3)s2)N1` (stereo not given), the Activity in the experiment filed under Rattus norvegicus [1] was determined as 87%; in experiment [2], 85%.

As for `COC(=O)c1ccc(-c2ccc(C3NC(=O)NC3=O)cc2)cc1` (stereo not given), the Activity in the experiment listed under Rattus norvegicus [1] was 95%; in experiment [2], 93%.

As to `O=C1NC(=O)C(Cc2ccccc2)N1` (stereo not given), the Activity in the experiment filed under Rattus norvegicus [1] worked out at 80%; in experiment [2], 53%.

`O=C1NC(=O)C(c2ccc(Br)s2)N1` (stereo not given): the Activity amounted to 75% in the experiment listed under Rattus norvegicus [1] and 65% in experiment [2].

Take `O=C1NC(c2cccc3ccccc23)C(=O)N1CCCN1C(=O)NC(c2cccc3ccccc23)C1=O` (stereo not given): the Activity in the experiment listed under Rattus norvegicus [1] came to 97%; in experiment [2], 80%.

In the case of `CN(C)c1ccc(/C=C/C2NC(=O)NC2=O)cc1` (stereo not given), the Activity came out at 63% in the experiment filed under Rattus norvegicus [1] and 90% in experiment [2].

With `O=C1NC(=O)C(c2ccc(-c3ccc(C(=O)O)cc3)cc2)N1` (stereo not given), the figures for the Activity (in the experiment filed under Rattus norvegicus [1]; in experiment [2]) were 37% and 104%, respectively.

For `Cc1cc(C2NC(=O)NC2=O)sc1C` (stereo not given), the Activity was 93% in the experiment listed under Rattus norvegicus [1] and 87% in experiment [2].

Regarding `O=C1NC(=O)C(c2ccccc2S(=O)(=O)O)N1` (stereo not given), the Activity in the experiment listed under Rattus norvegicus [1] worked out at 121%; in experiment [2], 100%.

In the case of `CN(C)c1ccc(C2NC(=O)NC2=O)cc1` (stereo not given), the Activity in the experiment filed under Rattus norvegicus [1] is 23%; in experiment [2] it was 87%.

Turning to `O=C1NC(=O)C(c2ccc(C3NC(=O)NC3=O)cc2)N1` (stereo not given), the Activity in the experiment listed under Rattus norvegicus [1] worked out at 78%; in experiment [2], 85%.

On to `O=C1NC(=O)C(c2c3ccccc3cc3ccccc23)N1` (stereo not given), for which the Activity (in the experiment listed under Rattus norvegicus [1]; in experiment [2]) was 81% throughout.

As to `O=C1NC(=O)C(c2csc3ccccc23)N1` (stereo not given), the figures for the Activity (in the experiment listed under Rattus norvegicus [1]; in experiment [2]) were 79% and 118%, respectively.

Consider `O=C1NC(=O)C(c2ccc(S(=O)(=O)O)cc2S(=O)(=O)O)N1` (racemic), for which the Activity came to 11% in the experiment listed under Rattus norvegicus [1] and 100% in experiment [2].

As usually defined, the inhibition is the drop in the measured response relative to a control, in per cent. For orientation: IC50 means the concentration at which inhibition is half-maximal. With `O=C1NC(=O)C(c2ccc(C3NC(=O)NC3=O)s2)N1` (stereo not given), the inhibition in experiment [3], in experiment [4] and in experiment [6] was less than 12% each time. The Activity amounted to 6% in the experiment listed under Rattus norvegicus [1] and 51% in experiment [2]. In addition, in experiment [5], the IC50 worked out at 511 µM.

Consider `O=C1NC(=O)C(c2cccnc2)N1` (stereo not given), for which the Activity was found to be 111% in the experiment listed under Rattus norvegicus [1] and 95% in experiment [2].

`Cc1ccc(C2NC(=O)NC2=O)s1` (stereo not given): the Activity in the experiment filed under Rattus norvegicus [1] was determined as 76%; in experiment [2] it was 66%.

On to `O=C1NC(=O)C(c2cccc3ccccc23)N1` (stereo not given), for which the Activity in the experiment listed under Rattus norvegicus [1] stood at 91%; in experiment [2] it was 83%.

As to `O=C1NC(c2cccc3ccccc23)C(=O)N1CCCCN1C(=O)NC(c2cccc3ccccc23)C1=O` (stereo not given), the figures for the Activity (in the experiment listed under Rattus norvegicus [1]; in experiment [2]) were 74% and 92%, respectively.

With `O=C1NC(=O)C(c2c[nH]cn2)N1` (stereo not given), the values for the Activity (in the experiment listed under Rattus norvegicus [1]; in experiment [2]) were 103% and 82%, respectively.

As for `O=Cc1ccc(C2NC(=O)NC2=O)s1` (racemic), the inhibition in experiment [3], in experiment [4] and in experiment [6] was less than 12% in each case. The Activity in the experiment listed under Rattus norvegicus [1] turned out to be 5%; in experiment [2], 49%. Moreover, the IC50 in experiment [5] stood at 355 µM.

`Nc1c(/N=N/c2ccc(-c3ccc(/N=N/c4cc(S(=O)(=O)O)c5ccccc5c4N)cc3)cc2)cc(S(=O)(=O)O)c2ccccc12`: the Activity in the experiment listed under Rattus norvegicus [1] turned out to be 0%; in experiment [2] it was 82%; in the experiment filed under Rattus norvegicus [7] it was 31%.

Take `N[C@@H](CS)C(=O)O`: the Activity turned out to be 90% in the experiment filed under Rattus norvegicus [1] and 22% in experiment [2].
